pIC50, pKi: −log10 of the molar value.
Columns and labels:
[1] = molecular target: kainate receptor (Rattus norvegicus); experiment: Displacement of [3H]KAIN from kainate receptor in Sprague-Dawley rat brain cortical synaptic membranes after 1 hr by liquid scintillation counting
[2] = molecular target: Glutamate receptor ionotropic, AMPA (Rattus norvegicus, UniProt P19490+P19491+P19492+P19493); experiment: Displacement of [3H]AMPA from AMPA receptor in Sprague-Dawley rat brain cortical synaptic membranes after 1 hr by liquid scintillation counting
Summary of the method: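 Radioligand displacement in rat cortical membranes: [3H]AMPA labelled AMPA receptors and [3H]KA labelled kainate receptors. Results are reported as IC50 for displacement of the radioligand.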

Glutamate NMDA receptor [3] = experiment: Displacement of [3H]CGP39653 from NMDA receptor in Sprague-Dawley rat brain cortical synaptic membranes after 1 hr by liquid scintillation counting v
Summary of the method: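 Competition binding on rat cortical membranes, with [3H]CGP39653 labelling NMDA receptor sites. Ki values were derived and expressed as mean pKi ± SEM from three independent experiments. Hill coefficients were also determined.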

[4] = test system: kainate receptor (Rattus norvegicus); experiment: Displacement of [3H]KAIN from kainate receptor in Sprague-Dawley rat brain cortical synaptic membranes at 100 uM after 1 hr by liquid scintillation counting
[5] = molecular target: Glutamate receptor ionotropic, AMPA (Rattus norvegicus) (UniProt P19491+P19492+P19493+P19490); experiment: Displacement of [3H]AMPA from AMPA receptor in Sprague-Dawley rat brain cortical synaptic membranes at 100 uM after 1 hr by liquid scintillation counting
Summary of the method: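 In rat cortical membrane binding, test compounds were applied at a single concentration of 100 µM. Percent displacement of bound [3H]AMPA (AMPA sites) or [3H]KA (kainate sites) was recorded.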

Glutamate NMDA receptor [6] = experiment: Displacement of [3H]CPP from NMDA receptor in Sprague-Dawley rat brain cortical synaptic membranes after 1 hr by liquid scintillation counting v

Compound	pIC50 [1]	pIC50 [2]	pKi (Glutamate NMDA receptor [3])	inhibition [4]	inhibition [5]	pKi (Glutamate NMDA receptor [6])
N[C@H](CCCC(=O)O)C(=O)O						4.89
N[C@H](CCCc1cscc1C(=O)O)C(=O)O	< 4.00	< 4.00	4.85	5%	5%	

The remaining lines, values ahead:

pIC50 [1]	pIC50 [2]	pKi (Glutamate NMDA receptor [3])	inhibition [4]	inhibition [5]	pKi (Glutamate NMDA receptor [6])	Compound
< 4.00	< 4.00	4.28	5%	5%		N[C@H](C/C=C/c1cscc1C(=O)O)C(=O)O
< 4.00	< 4.00	4.49	5%	5%		N[C@H](CCCc1ccccc1C(=O)O)C(=O)O
< 4.00	< 4.00	< 4.00	5%	5%		N[C@H](C/C=C/c1ccccc1C(=O)O)C(=O)O
